Measured values as given in ChEMBL document CHEMBL3751743, “Synthesis and anti-cancer screening of novel heterocyclic-(2H)-1,2,3-triazoles as potential anti-cancer agents” (Medchemcomm, 2015).

Assays:
[1] = system: A549; assay: Cytotoxicity against human A549 cells after 48 hrs by SRB assay; type: functional; settings: A549, 48 h
Procedure, shortened: (§1)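 NCI-60 five-dose screen: compounds dissolved in DMSO/H2O, tested at five 10-fold dilutions (10^-4 to 10^-8 M) for 48 h. Growth measured by sulforhodamine B optical density at time zero and after 48 h drug or vehicle exposure. Percentage growth calculated relative to control. GI50 is the molar concentration giving 50% reduction in net cell growth versus day-0 cell numbers.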

[2] = Cytotoxicity against human HCT116 cells after 48 hrs by SRB assay; type: functional; settings: HCT-116, 48 h; procedure, shortened: as §1
[3] = Cytotoxicity against human Hs578T cells assessed as reduction of cell viability after 48 hrs by calcein-AM-based fluorescence analysis; type: functional; settings: Hs-578T
Procedure, shortened: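 Cells seeded at 3,000 per well in DMEM with 10% FBS and left overnight at 37 °C. A range of compound concentrations or vehicle was then added for 48 h. Cells were washed with DPBS pH 7.4 and loaded with 2 μM calcein-AM for 30 min at 25 °C. Fluorescence read at ex 490/em 520 nm; viability is given relative to untreated control (100%). Mean ± s.d.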

[4] = Cytotoxicity against human HCT15 cells after 48 hrs by SRB assay; type: functional; settings: HCT-15, 48 h; procedure, shortened: as §1
[5] = system: K562; assay: Cytotoxicity against human K562 cells after 48 hrs by SRB assay; type: functional; settings: K562, 48 h; procedure, shortened: as §1
[6] = Cytotoxicity against human HOP92 cells after 48 hrs by SRB assay; type: functional; settings: HOP-92, 48 h; procedure, shortened: as §1
[7] = Cytotoxicity against human BT549 cells after 48 hrs by SRB assay; type: functional; settings: BT-549, 48 h; procedure, shortened: as §1
[8] = system: 786-0; assay: Cytotoxicity against human 786-0 cells after 48 hrs by SRB assay; type: functional; settings: 786-0, 48 h; procedure, shortened: as §1
[9] = system: SK-MEL-2; assay: Cytotoxicity against human SK-MEL-2 cells after 48 hrs by SRB assay; type: functional; settings: SK-MEL-2, 48 h; procedure, shortened: as §1
[10] = system: SR; assay: Cytotoxicity against human SR cells after 48 hrs by SRB assay; type: functional; procedure, shortened: as §1
[11] = Cytotoxicity against human OVCAR5 cells after 48 hrs by SRB assay; type: functional; settings: OVCAR-5, 48 h; procedure, shortened: as §1
[12] = system: MCF7; assay: Cytotoxicity against human MCF7 cells after 48 hrs by SRB assay; type: functional; settings: MCF7, 48 h; procedure, shortened: as §1
[13] = Cytotoxicity against human IGROV1 cells after 48 hrs by SRB assay; type: functional; settings: IGROV-1, 48 h
Procedure, shortened: (§2)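 NCI-60 five-dose screen: compounds in DMSO/H2O tested at 10^-4 to 10^-8 M (10-fold steps) for 48 h. Cell mass read by sulforhodamine B optical density at time zero and after exposure to compound or vehicle. GI50 is the concentration giving 50% reduction in net cell growth relative to day-0 cell numbers.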

[14] = Cytotoxicity against human MOLT4 cells after 48 hrs by SRB assay; type: functional; settings: MOLT-4, 48 h; procedure, shortened: as §1
[15] = Cytotoxicity against human PC3 cells after 48 hrs by SRB assay; type: functional; settings: PC-3, 48 h; procedure, shortened: as §1
[16] = system: SK-MEL-5; assay: Cytotoxicity against human SK-MEL-5 cells after 48 hrs by SRB assay; type: functional; settings: SK-MEL-5, 48 h; procedure, shortened: as §1
[17] = system: NCI-H522; assay: Cytotoxicity against human NCI-H522 cells after 48 hrs by SRB assay; type: functional; settings: NCI-H522, 48 h; procedure, shortened: as §1
[18] = Cytotoxicity against human OVCAR3 cells after 48 hrs by SRB assay; type: functional; settings: OVCAR-3, 48 h; procedure, shortened: as §1
[19] = system: MDA-MB-435; assay: Cytotoxicity against human MDA-MB-435 cells after 48 hrs by SRB assay; type: functional; settings: MDA-MB-435, 48 h; procedure, shortened: as §1
[20] = system: SN12C; assay: Cytotoxicity against human SN12C cells after 48 hrs by SRB assay; type: functional; procedure, shortened: as §1
[21] = system: ACHN; assay: Cytotoxicity against human ACHN cells after 48 hrs by SRB assay; type: functional; procedure, shortened: as §1
[22] = Cytotoxicity against human HOP62 cells after 48 hrs by SRB assay; type: functional; settings: HOP-62, 48 h; procedure, shortened: as §2
[23] = molecular target: Tubulin (Sus scrofa, UniProt P02554+P02550); assay: Inhibition of porcine brain tubulin polymerization by spectrophotometric analysis
Procedure, shortened: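 Tubulin at 4 mg/mL in cold 80 mM PIPES pH 6.9 with 2 mM MgCl2, 0.5 mM EGTA, GTP and 10% glycerol. Compound (added as 10x stock in 50% DMSO) or DMSO was preincubated 2 min at 37 °C in a prewarmed plate. Cold tubulin was then added, and polymerization at 37 °C was followed by A340 over time. Dose-response, mean ± s.d., n=3.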

[24] = Cytotoxicity against human COLO205 cells after 48 hrs by SRB assay; type: functional; settings: COLO 205, 48 h; procedure, shortened: as §1
[25] = Cytotoxicity against human SNB19 cells after 48 hrs by SRB assay; type: functional; settings: SNB-19, 48 h; procedure, shortened: as §1
[26] = Cytotoxicity against human NCI-ADR-RES cells after 48 hrs by SRB assay; type: functional; procedure, shortened: as §1
[27] = Cytotoxicity against human RPMI8226 cells after 48 hrs by SRB assay; type: functional; settings: RPMI-8226, 48 h; procedure, shortened: as §1
[28] = Cytotoxicity against human SF539 cells after 48 hrs by SRB assay; type: functional; settings: SF-539, 48 h; procedure, shortened: as §1
[29] = system: A498; assay: Cytotoxicity against human A498 cells after 48 hrs by SRB assay; type: functional; settings: A498, 48 h; procedure, shortened: as §1
[30] = system: MDA-MB-231; assay: Cytotoxicity against human MDA-MB-231 cells after 48 hrs by SRB assay; type: functional; settings: MDA-MB-231, 48 h; procedure, shortened: as §1
[31] = Cytotoxicity against human UACC257 cells after 48 hrs by SRB assay; type: functional; settings: UACC-257, 48 h
Procedure, shortened: (§3)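 NCI-60 five-dose screen. Compounds dissolved in DMSO/H2O and tested at five 10-fold dilutions (10^-4 to 10^-8 M) for 48 h. Growth read by sulforhodamine B optical density at time zero and after 48 h of exposure to compound or vehicle. Percent growth calculated against control. GI50 is the molar concentration giving 50% reduction in net cell growth relative to cell number on day 0.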

[32] = Cytotoxicity against human SF295 cells after 48 hrs by SRB assay; type: functional; settings: SF-295, 48 h; procedure, shortened: as §1
[33] = Cytotoxicity against human SF268 cells after 48 hrs by SRB assay; type: functional; settings: SF-268, 48 h; procedure, shortened: as §1
[34] = Cytotoxicity against human SKOV3 cells after 48 hrs by SRB assay; type: functional; settings: SK-OV-3, 48 h; procedure, shortened: as §1
[35] = system: CCRF-CEM; assay: Cytotoxicity against human CCRF-CEM cells after 48 hrs by SRB assay; type: functional; procedure, shortened: as §1
[36] = system: MDA-MB-468; assay: Cytotoxicity against human MDA-MB-468 cells after 48 hrs by SRB assay; type: functional; settings: MDA-MB-468, 48 h; procedure, shortened: as §1
[37] = Cytotoxicity against human HL-60(TB) cells after 48 hrs by SRB assay; type: functional; settings: HL-60, 48 h; procedure, shortened: as §1
[38] = Cytotoxicity against human UACC62 cells after 48 hrs by SRB assay; type: functional; settings: UACC-62, 48 h; procedure, shortened: as §3
[39] = Cytotoxicity against human HCC2998 cells after 48 hrs by SRB assay; type: functional; settings: HCC 2998, 48 h; procedure, shortened: as §1
[40] = Cytotoxicity against human UO31 cells after 48 hrs by SRB assay; type: functional; settings: UO-31, 48 h; procedure, shortened: as §3
[41] = system: NCI-H460; assay: Cytotoxicity against human NCI-H460 cells after 48 hrs by SRB assay; type: functional; settings: NCI-H460, 48 h; procedure, shortened: as §1
[42] = system: M14; assay: Cytotoxicity against human M14 cells after 48 hrs by SRB assay; type: functional; settings: M14, 48 h; procedure, shortened: as §1
[43] = Cytotoxicity against human SW620 cells after 48 hrs by SRB assay; type: functional; settings: SW-620, 48 h; procedure, shortened: as §1
[44] = Cytotoxicity against human SNB75 cells after 48 hrs by SRB assay; type: functional; settings: SNB-75, 48 h; procedure, shortened: as §1
[45] = system: HT-29; assay: Cytotoxicity against human HT-29 cells after 48 hrs by SRB assay; type: functional; settings: HT-29, 48 h; procedure, shortened: as §1
[46] = Cytotoxicity against human Hs 578T cells after 48 hrs by SRB assay; type: functional; procedure, shortened: as §1
[47] = system: KM12; assay: Cytotoxicity against human KM12 cells after 48 hrs by SRB assay; type: functional; settings: KM12, 48 h; procedure, shortened: as §1
[48] = system: U-251; assay: Cytotoxicity against human U251 cells after 48 hrs by SRB assay; type: functional; settings: U-251, 48 h; procedure, shortened: as §3
[49] = Cytotoxicity against human LOXIMVI cells after 48 hrs by SRB assay; type: functional; settings: LOX IMVI; procedure, shortened: as §1
[50] = Cytotoxicity against human OVCAR4 cells after 48 hrs by SRB assay; type: functional; settings: OVCAR-4, 48 h; procedure, shortened: as §1
[51] = Cytotoxicity against human Caki1 cells after 48 hrs by SRB assay; type: functional; settings: CAKI-1, 48 h; procedure, shortened: as §1
[52] = Cytotoxicity against human DU145 cells after 48 hrs by SRB assay; type: functional; settings: DU-145, 48 h; procedure, shortened: as §1
[53] = system: SK-MEL-28; assay: Cytotoxicity against human SK-MEL-28 cells after 48 hrs by SRB assay; type: functional; settings: SK-MEL-28, 48 h; procedure, shortened: as §1
[54] = Cytotoxicity against human OVCAR8 cells after 48 hrs by SRB assay; type: functional; settings: OVCAR-8, 48 h; procedure, shortened: as §1
[55] = system: NCI-H23; assay: Cytotoxicity against human NCI-H23 cells after 48 hrs by SRB assay; type: functional; settings: NCI-H23, 48 h; procedure, shortened: as §1

COc1cc(-c2n[nH]nc2-c2cc3ccccc3s2)cc(OC)c1OC
34 nM: GI50 [15]
14 nM: GI50 [30]
15 nM: GI50 [22]
36 nM: GI50 [39]
1700 nM: IC50 [23]
10 nM: GI50 [3]
< 10 nM: GI50 [2] | GI50 [4] | GI50 [5] | GI50 [6] | GI50 [7] | GI50 [8] | GI50 [9] | GI50 [10] | GI50 [12] | GI50 [13] | GI50 [16] | GI50 [17] | GI50 [18] | GI50 [19] | GI50 [21] | GI50 [24] | GI50 [25] | GI50 [26] | GI50 [27] | GI50 [28] | GI50 [29] | GI50 [31] | GI50 [32] | GI50 [33] | GI50 [34] | GI50 [36] | GI50 [37] | GI50 [38] | GI50 [40] | GI50 [41] | GI50 [42] | GI50 [43] | GI50 [44] | GI50 [46] | GI50 [48] | GI50 [49] | GI50 [51] | GI50 [52] | GI50 [53] | GI50 [54] | GI50 [55]
42 nM: GI50 [11] | GI50 [14] | GI50 [50]
48 nM: GI50 [20]
22 nM: GI50 [47]
20 nM: GI50 [45]
28 nM: GI50 [35]
23 nM: GI50 [1]
